SUMO HTRF inh: inhibitors of in vitro SUMOylation cascade, primary screen, biochemical, HTRF, uHTS | SUMO-conjugating enzyme UBC9 (Homo sapiens), P63279 | HTRF SUMOylation assay, SAE1/SAE2 + UBC9 | inhibition, % at 35 µM | 0.36% of 290,000 active | AID 2006, 2009; in the data active = inhibition above about 50%, passing the limit was not always enough
DNMT1 inh: human DNMT1 methyltransferase inhibitors, primary screen, biochemical, molecular beacon, fluorescence, HinP1I cleavage, uHTS; DNA (cytosine-5)-methyltransferase 1 (Homo sapiens), P26358; inhibition (reported as % activation of signal), % at 10 µM; 0.83% of 360,000 active; AID 588458, 2011; in the data active = inhibition above about 50%
Scp1 inh: Scp-1 phosphatase inhibitors, primary screen, biochemical, colorimetric, uHTS; 0.88% of 340,000 active; AID 493091, 2011; inhibition, % at 20 µM; Carboxy-terminal domain RNA polymerase II polypeptide A small phosphatase 1 (Homo …; Recombinant Scp1, phosphopeptide, malachite green phosphate absorbance;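 active = inhibition above about 50% at 20 µM, limit read from the data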;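 also: plate controls were DMSO wells with enzyme for no effect and wells lacking enzyme for full effect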
Target sequence (Q9GZU7 76-261 limits assumed): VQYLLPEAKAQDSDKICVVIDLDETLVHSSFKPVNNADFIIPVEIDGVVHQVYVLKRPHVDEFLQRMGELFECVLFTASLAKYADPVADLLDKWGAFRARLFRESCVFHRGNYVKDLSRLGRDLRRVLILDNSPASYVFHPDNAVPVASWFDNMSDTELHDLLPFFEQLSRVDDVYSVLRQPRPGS
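Assay system: SCP-1 catalytic fragment, aa 76-261 | Buffer or medium: Tris acetate buffer pH 5.5 with MgCl2 and Tween-20 | Compound: One concentration, 20 µM, with 1.0% DMSO | Also added: Phospho 17-mer peptide substrate | Signal: Absorbance at 630 nm | Incubation: 45 min enzyme reaction at room temperature | Measure: % inhibition of SCP-1 phosphate liberation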
STEP inh: STEP phosphatase inhibitors, primary screen, biochemical, fluorescence intensity, uHTS | Tyrosine-protein phosphatase non-receptor type 5 (Homo sapiens), P54829 | 0.25% of 360,000 active | AID 588621, 2011 | recombinant STEP, OMFP fluorogenic substrate | inhibition, % at 20 µM;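 active = inhibition at 20 µM, scaled per plate between control wells, above about 37%, limit read from the data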;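 also: 0% = DMSO with enzyme and substrate and 100% = substrate only without enzyme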
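Assay system: isolated STEP enzyme. Buffer or medium: pH 6.0 Bis-Tris with DTT and Tween 20. Also added: fluorogenic phosphatase substrate OMFP at 25 µM final. Dosing: 20 µM, 1% DMSO. Timing: 20 min reaction, room temperature, in the dark. Measured by: fluorescence intensity, excitation 480 nm, emission 540 nm. Evaluation: normalized % inhibition.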
LMPTP inh: LMPTP phosphatase inhibitors, primary screen, biochemical, fluorescence intensity, uHTS; recombinant LMPTP-A, OMFP fluorogenic substrate; Low molecular weight phosphotyrosine protein phosphatase (Homo sapiens), P24666; inhibition, % at 20 µM; 0.22% of 360,000 active;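 active = compounds that cut the enzyme signal by at least half of the control window in the single-dose screen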;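 also: plate controls were DMSO wells with enzyme plus substrate for no effect and substrate without enzyme for full effect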
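Test system: LMPTP-A, protein tyrosine phosphatase of low molecular weight; Input: 0.625 nM enzyme; Incubation: 50 min dark incubation at room temperature; Signal: endpoint fluorescence intensity from OMFP dephosphorylation; Read-out basis: % inhibition versus control wells.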
SUMO1 PPI mod: modulators of SUMO1 protein-protein interactions, primary screen, biochemical, uHTS; Small ubiquitin-related modifier 1 (Homo sapiens), P63165; SUMO1 binding to a labelled peptide, TR-FRET, 1 h; inhibition, % at 20 µM; 0.33% of 360,000 active; in the data active = inhibition above about 37%
Target sequence (P63165 whole entry, looked up): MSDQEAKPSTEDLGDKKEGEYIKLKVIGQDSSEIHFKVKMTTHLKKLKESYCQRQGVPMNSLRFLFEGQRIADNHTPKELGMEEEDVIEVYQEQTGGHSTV
* hit, by the source's call; / = no result given. Rows were chosen to be rich in hits. Some 1.9% of all compounds tested hit in one or more screens of this group.

SMILES	SUMO HTRF inh	DNMT1 inh	Scp1 inh	STEP inh	LMPTP inh	SUMO1 PPI mod
CCCn1c(SCC(=O)NCCc2ccccc2)nnc1C(C)C	-6	4	-6	12	-2	-11
O=C(O)C1CC(Br)C(Br)CC1C(=O)O (stereo not drawn)	/	10	/	-2	-1	5
Cc1nn(CCc2nn[nH]n2)c2nc(-c3ccc(C4CCCCC4)cc3)cc(C(F)(F)F)c12	8	9	-7	1	3	40*
COc1ccc(NC(=O)c2c[nH]c(=O)n(-c3ccc(C)c(C)c3)c2=O)c(OC)c1	/	30	-10	-7	-4	43*
N#CC1=C2SCN(Cc3ccccc3)CN2C(=O)CC1c1cccs1 (stereo not drawn)	24	-3	-1	48*	6	3
CCOc1ccc(-n2c(SCC(=O)Nc3ccc(CC)cc3)nc3n[nH]c(C)c3c2=N)cc1	56*	48	-5	-1	-1	4
COc1cc2c(cc1OC)/C(=C/C(=O)c1ccc(OC)c([N+](=O)[O-])c1)NCC2	16	-12	-6	3	2	42*
COc1cccc(N2[C@@H](CC(C)=O)c3ccccc3S2(=O)=O)c1	/	3	-5	-1	1	4
FC(F)(F)c1cc(-c2cccs2)nc(-n2cc(Cl)cn2)n1	2	-3	-12	1	1	-2
CCCc1nc2nc(C)c(NS(=O)(=O)c3ccc([N+](=O)[O-])cc3)c(=O)n2[nH]1	-4	2	2	-1	2	-29
COc1cccc(NC(=O)Nc2nnc(-c3ccccc3SCc3ccccc3)s2)c1	55*	22	-2	-1	-2	-2
COc1ccc(Cn2c(N)c(C#N)c3nc4ccccc4nc32)cc1	33	-22	-8	-4	1	10
O=c1cc2c(=O)oc3cc(O)c(O)oc3c2c(O)c1O	89	33	85*	96*	61*	22
O=C1NCCCC2c3cc(O)c4ccccc4c3OC12N1CCCCC1 (stereo not drawn)	56*	/	/	/	/	/
N#CC1=C2SCN(Cc3ccccc3)CN2C(=O)CC1c1ccc2c(c1)OCO2 (stereo not drawn)	4	-10	-7	3	11	9
COc1ccc2oc(=O)c(C(=O)NCC3CCCO3)cc2c1 (stereo not drawn)	52*	-2	-6	-2	0	-22
N=c1c(C(=O)NCc2ccco2)cc2c(=O)n3ccccc3nc2n1CC1CCCO1 (stereo not drawn)	/	13	0	-2	17	-2
O=C(O)c1cccc2c1C(=O)c1ccccc1-2	23	1	-7	-2	-1	-19
CC1=NN(c2ccc(Cl)c(C(=O)O)c2)C(=O)/C1=C\c1ccc(-c2ccc(C(=O)O)cc2)o1	82*	28	81*	21	1	14
CN(C(=O)CN1CCN(c2cc(-c3cccc4oc5ccccc5c34)ncn2)CC1)c1ccccc1	/	-2	/	1	0	5
CCN(CC)C(=O)C1=C(C)N(CCCOC)C(=O)C(CC(=O)NCc2ccco2)C1 (stereo not drawn)	/	-1	/	-3	-1	2
CS(=O)(=O)Nc1ccc(C2=NN(C(=O)c3ccco3)C(c3ccccc3F)C2)cc1 (stereo not drawn)	-6	-2	-7	-2	0	-4
CCOc1ccc(CCNC(=O)COC(=O)/C=C/c2ccco2)cc1OCC	8	1	4	3	1	-6
COc1cc(CNc2ccc(O)cc2)cc(Br)c1OCc1ccccc1F	91*	-28	-5	0	13	-5

From PubChem
